Apaf-1 act – activators of human Apaf-1 apoptosome, primary screen, biochemical, DEVD-Rh110 fluorescence, uHTS; Apoptotic protease-activating factor 1 (Homo sapiens), O14727; Apaf-1 apoptosome caspase-3 activation; stronger effect = lower value; activity change, negative = activation, % at 20 µM; 330,000 compounds, 0.31% hits; AID 489031, 2010;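 active means activity change at or below -40% at 20 µM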
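Schedule: 30 min preincubation, 50 min reaction, room temperature / System: biochemical Apaf-1 apoptosome reconstitution / Medium: 20 mM HEPES pH 7.5 with CHAPS, BSA / Evaluation: Caspase-3 cleavage activity downstream of Apaf-1 activation / Detection: Caspase-3-released Rh110 fluorescence, 540 nm emission, 480 nm excitation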
Rh110 act interf – Rh110 fluorescence interference by putative Apaf-1 activators, confirmation, artefact control for Apaf-1 activator project, biochemical, 20 µM; fluorescence interference (activity change), % at 20 µM, hits read low; AID 504616, 2011; 980 tested, under 10 active; quenched caspase reaction, Ex480/Em540; shares compounds with Apaf-1 act;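 active means mean activity change at or below -40% when tested at 20 µM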
Apaf-1 act conf2 – Apaf-1 activators, single-dose retest, confirmation, biochemical, fluorescence, DEVD-Rh110, 20 µM; shares compounds with Apaf-1 act; 980 compounds, 5% hits; reconstituted apoptosome caspase-3 activity; stronger effect = lower value; activity change, negative = activation, % at 20 µM; AID 504617, 2011;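 active means mean activity change at or below -40%, meaning activation of 40% or more, at 20 µM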
Apaf1 act interf – fluorescence interference of Apaf-1 activator hits, dose response, artefact control for Apaf-1 activator project; 55 tested, under 10 active; EC50, µM; shares compounds with Apaf-1 act; AID 588592, 2011; fluorescence interference counterscreen, Apaf-1 activator assay; call rule not given here
Of the large screens only hits and unclear results are named; the others gave an inactive call (follow-up assays come after a bar, where shown). A selection follows.

CN(CC(=O)NCc1ccccc1)CC(=O)Nc1ccc(Cl)c(C(F)(F)F)c1	none
Cc1cccc(C)c1NC(=O)CSc1nnc(-c2ccco2)c(-c2ccco2)n1	none
COc1ccc(NS(=O)(=O)c2cccc(C(=O)N3CCCCCCC3)c2)cc1	none
c1cc2c3c(cccc3c1)NC1(CCC3(CC1)Nc1cccc4cccc(c14)N3)N2	none
CCOc1cc(CNc2ccc(N(C)C)cc2)cc(Br)c1OCC(=O)NC(C)(C)C	none
CS(=O)(=O)NN1C(=O)c2ccccc2NC1c1ccccc1O (stereo unspecified)	Apaf-1 act -64.1 | Rh110 act interf inactive | Apaf-1 act conf2 inactive
C=C(C)C(=O)Nc1cccc(C2=NOC3(C2)C[C@H](C(N)=O)N(C(=O)CC)C3)c1 (stereo partly specified)	Apaf-1 act -271
C/C(=C\C(=S)Nc1ccccc1)Nc1cccc2ccccc12	none
CCCCCCCCCCCCCCCC(O)C(N)CO (stereo unspecified)	none
O=C(Nc1ccccc1C(=O)N1CCN(Cc2ccccc2)CC1)c1ccccc1	Apaf-1 act -95 | Rh110 act interf inactive | Apaf-1 act conf2 inactive
Cc1cc(/C=C2\SC(=O)N(C)C2=O)c(C)n1-c1ccc(O)cc1	none
C#CCOCCOCCOCCNc1nc(N2CCN(C(=O)CCCCCCCCCCNC(=O)[C@H](CCCCN)n3cc(CCO)nn3)CC2)nc(N2CCN(C(=O)CCCCCCCCCCNC(=O)[C@H](CCCCN)n3cc(C[C@@H](C)CC)nn3)CC2)n1	none
N#CC(c1nc2ccccc2nc1N1CCCC1)S(=O)(=O)c1ccccc1 (stereo unspecified)	none
CC(C)N1CCc2c(sc(NC(=O)c3cc(-c4cccs4)nc4ccccc34)c2C(N)=O)C1	none
CCC(=O)Nc1ccccc1C(=O)N1CCCC1	Apaf-1 act -43.6 | Rh110 act interf inactive | Apaf-1 act conf2 inactive
CCc1ccc(N=C2NC(=O)/C(=C/c3cc(Br)c(OCC(=O)O)c(OC)c3)S2)cc1	Apaf-1 act -99 | Rh110 act interf inactive | Apaf-1 act conf2 -67 | Apaf1 act interf inactive
O=C(NNc1cc(N2CCOCC2)nc(N2CCOCC2)n1)c1ccc([N+](=O)[O-])cc1	none
CC(=O)c1cc(C#N)c(Oc2cccc(C(F)(F)F)c2)nc1C	Apaf-1 act -150.7 | Rh110 act interf inactive | Apaf-1 act conf2 inactive
CCOc1cc(/C=C/C(=O)Nc2ccc(C(=O)NCCN(CC)CC)cc2)ccc1OCC(C)C	none | Apaf1 act interf inactive
CC[C@H](C)[C@@H]1NC(=O)[C@H]([C@@H](C)CC)NC(=O)[C@@H](CC(C)C)NC(=O)[C@H](Cc2ccccc2)NC(=O)[C@H](Cc2ccccc2)NC(=O)[C@@H]2CCCN2C(=O)[C@@H]2CCCN2C(=O)[C@H](C(C)C)NC(=O)[C@H](CC(C)C)NC1=O	none
Cc1cc2cc(CNC(=O)Nc3cccc(Cl)c3)ccc2n1C	none
CCOc1ccc(-c2cc(C(=O)NCCCn3ccnc3)c3cc(Br)ccc3n2)cc1	none
Cc1cccc(-n2c(N)c(C(=O)NCCN3CCOCC3)c3nc4ccccc4nc32)c1	none
O=C(CSc1ccc2nnc(-c3ccccc3)n2n1)N1CCCCC1	Apaf-1 act -113.3 | Rh110 act interf inactive | Apaf-1 act conf2 inactive
COc1ccc(/C=C/C(=O)OCC(=O)N2CCCC2)c(OC)c1	Apaf-1 act -40 | Rh110 act interf inactive | Apaf-1 act conf2 inactive
O=C1C=C(N2CCOCC2)c2ccccc2C1=O	none
Oc1ccc(Cl)cc1CNc1cccc2cccnc12	none
Nc1ccc2nn(-c3cccc4ccccc34)nc2c1	none
NC1=NC[C@H](Cc2ccccc2)N1CCCCC1CCCCC1	none
Oc1ccc(C=Nc2cccc3ncccc23)c(O)c1	none
CCc1cc[n+](C2=C([O-])c3ccccc3C(=O)/C2=N\S(=O)(=O)c2cccs2)cc1	none
Cc1cccc(NC(=O)CCNS(=O)(=O)c2cccc3nonc23)c1	Apaf-1 act -68 | Rh110 act interf inactive | Apaf-1 act conf2 inactive
CCOC(=O)N1CCN(C2=C(NS(=O)(=O)c3ccccc3)C(=O)c3ccccc3C2=O)CC1	none
COc1ccccc1C(=O)NC(CCSC)C(=O)N1CCC(Cc2ccccc2)CC1 (stereo unspecified)	none
COc1ccccc1N1CCN(C(=O)c2cc(C(C)(C)C)oc2C)CC1	Apaf-1 act -379.6 | Rh110 act interf inactive | Apaf-1 act conf2 inactive
COCCNC(=O)CN1C(=O)NC2(CCOc3ccccc32)C1=O (stereo unspecified)	none
Cc1ccc(S(=O)(=O)NCc2ccc3c(c2)cc(C)n3C)cc1	none
COc1cccc2c1C(=O)c1ccc3ccccc3c1C2=O	none
CC1CCCCC1NC(=O)Cn1nnc2ccccc2c1=O (stereo unspecified)	Apaf-1 act -198 | Rh110 act interf inactive | Apaf-1 act conf2 inactive
COc1cccc(-c2sc3ccccc3c2-c2ccc(OCCN3CCCCC3)cc2)c1	none
C/C(=C\C(=O)c1ccc(Br)cc1)NCc1ccccc1	Apaf-1 act -235 | Rh110 act interf inactive | Apaf-1 act conf2 inactive
Cc1ccc(NC2=CC(=O)C(=O)c3ccccc32)c(C)c1	none
CC1CN(Cc2c(O)ccc3c2oc(=O)c2ccccc23)CC(C)O1 (stereo unspecified)	none
COC(=O)CCC(=O)OC1(C)C(=O)C2=CN(C(CO)CO)C(c3ccc(OC)cc3)=CC2=C(Br)C1=O (stereo unspecified)	none
COc1ccc(C(=O)NCCc2nnc3ccc(SCC(=O)NCCc4ccc(OC)c(OC)c4)nn23)cc1	Apaf-1 act -410 | Rh110 act interf inactive | Apaf-1 act conf2 inactive
CCC[C@@H](CN1CCC[C@H]1CN1C(N)=NC[C@H]1CC(C)C)N1C[C@@H]([C@H](C)CC)N(CCc2ccc(Cl)c(Cl)c2)C1=N	none
CCN(CCCNC(=O)CCn1c(=O)[nH]c2ccccc2c1=O)c1ccccc1	Apaf-1 act -505 | Rh110 act interf inactive | Apaf-1 act conf2 inactive
COCCNC(=O)c1onc(CSc2ccccc2)c1C(=O)O	Apaf-1 act -44 | Rh110 act interf inactive | Apaf-1 act conf2 inactive
Nc1ccc(Oc2ncccn2)cc1	none
Cc1cc2cc(CNC(=O)c3ccc(S(=O)(=O)N(C)C)cc3)ccc2n1C	none
COc1ccc(C)cc1NC(=O)CN1C(=O)C2CC=CCC2C1=O (stereo unspecified)	Apaf-1 act -315.2 | Rh110 act interf inactive | Apaf-1 act conf2 inactive
CCOc1ccccc1NC(=O)c1ccc(Cl)c(NC(=O)CC(c2ccccc2)c2ccccc2)c1	Apaf-1 act -54.9 | Rh110 act interf inactive | Apaf-1 act conf2 inactive
O=C(NN=c1c(=O)c2ccccc2c1=O)c1ccccc1	none
CCCCOc1ccc(C(=O)NCC(=O)NCC(c2cccs2)N2CCOCC2)cc1 (stereo unspecified)	none
COc1cc(C2NC(=O)NC(C)=C2C(=O)OCC2CCCO2)cc(OC)c1OC (stereo unspecified)	Apaf-1 act -358.9 | Rh110 act interf inactive | Apaf-1 act conf2 inactive
Cc1ccc(C(=O)NC2CCN(C(=O)Nc3ccccc3)CC2)cc1	Apaf-1 act -49.7 | Rh110 act interf inactive | Apaf-1 act conf2 inactive
O=C1C(SCCO)=C(SCCO)C(=O)c2ccccc21	none
O=C(/C=C\c1ccc2c(c1)OCO2)NC1(C(=O)Nc2ccc3c(c2)OCO3)CCCCC1	Apaf-1 act -87.2 | Rh110 act interf inactive | Apaf-1 act conf2 inactive
CSc1ncccc1C(=O)NCCc1ccc(Cl)cc1	Apaf-1 act -99.1 | Rh110 act interf inactive | Apaf-1 act conf2 inactive
Cc1cc2cc(CNC(=S)Nc3ccc(OC(F)(F)F)cc3)ccc2n1C	none
Cc1ccnc2c1ccc1c(C)ccnc12	none
Cc1cc(C)nc(/N=c2/ssnc2Cl)c1	none
CCOc1ccccc1CNC(=O)C1CCN(c2nnc(C)c3c(C)n(-c4ccc(C)cc4)nc23)CC1	none
